# Rows were chosen to be rich in hits. Some 1.2% of all compounds tested hit in one or more screens of this group.
# PREPL inh: PREPL enzyme inhibitors, primary screen, biochemical, fluorescence polarization; inhibition, % at 5.96 µM; AID 2751, 2010; Prolyl endopeptidase-like (Homo sapiens), Q4J6C6; recombinant PREPL, fluorescence polarization activity-based probe; hit rate 0.68% among 320,000; in the data active = inhibition above about 43%;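 also: 0% = enzyme with DMSO and 100% = wells lacking enzyme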
# IDE inh: human IDE inhibitors in live cells, primary screen, fluorescence polarization, HEK cells, FAbetaB substrate | hit rate 0.41% among 320,000 | FAbetaB cleavage | inhibition, % at 5.59 µM | Insulin-degrading enzyme (Homo sapiens), P14735;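 active = percent inhibition above the average of all tested compounds plus 3 SD, set per screening campaign, cut at about 16% in these data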;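 also: IDE supplied by intact live HEK cells; FP after avidin binding of uncleaved biotin substrate so inhibition keeps polarization high; 0% = DMSO wells and 100% = 60 µM reference IDE inhibitor Ii1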
# ASAP1 GAP inh: inhibitors of human ASAP1 ArfGAP activity, primary screen, biochemical, fluorescence polarization. Arf-GAP with SH3 domain, ANK repeat and PH domain-containing protein 1 (Homo sapiens), …. ASAP1-stimulated ARF1 GTP hydrolysis, GDP FP detection. inhibition, % at 16.5 µM. hit rate 0.19% among 360,000. AID 624377, 2012; in the data active = inhibition above about 25%;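 also: 0% = vehicle with enzyme and substrate and 100% = no enzyme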
# IDE cell activ: human IDE activators in live cells, primary screen, fluorescence polarization, HEK cells, FAbeta-B substrate. Insulin-degrading enzyme (Homo sapiens), P14735. AID 493087, 2011. activation, % at 5.96 µM. FAbeta-B cleavage; 0% vehicle, 100% cell-free pure enzyme wells. hit rate 0.073% among 340,000;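 active = activation above the mean of all tested compounds plus 3 SD, set per screening campaign, cut at about 17% in these data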
# ARFGAP1 inh: inhibitors of rat ARFGAP1 GAP activity, primary screen, biochemical, fluorescence polarization, GDP tracer; inhibition, % at 16.5 µM; Arfgap1-stimulated ARF1 GTP hydrolysis, GDP FP detection; hit rate 0.26% among 360,000; ADP-ribosylation factor GTPase-activating protein 1 (Rattus norvegicus), Q62848; AID 651572, 2012;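 active = inhibition above a per-plate limit, mean inhibition of low control wells plus 3 SD, cut at about 25% in these data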;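 also: 0% = DMSO wells with enzyme and 100% = wells lacking Arfgap1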
#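 system = rat Arfgap1 catalytic domain, aa 1-136 | technique = FP, GDP Alexa 633 tracer displaced from anti-GDP antibody, 620/688 nm | compound = one concentration, 16.5 µM, DMSO 1.26% | medium = HEPES-based buffer, pH 7.5 | timing = compound-enzyme preincubation 20 min, reaction 120 min, detection 60 min, 25 °C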
# IDE cell inh cf: human IDE inhibitors in live cells, confirmation, fluorescence polarization, HEK cells, FAbetaB substrate. shares compounds with IDE inh. FAbetaB cleavage. inhibition, % at 5.59 µM. hit rate 51% among 1,200;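 active = mean inhibition across triplicate wells above the cutoff set by the earlier primary insulin-degrading enzyme screen, cut at about 16% in these data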;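 also: 0% = DMSO wells and 100% = 60 µM reference IDE inhibitor Ii1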
# HEK cytotox: cytotoxicity in HEK cells, cytotoxicity control for IDE inhibitor project, cell-based, luminescence. shares compounds with IDE inh. HEK293 cytotoxicity, ATP luminescence. inhibition, % at 5.59 µM. hit rate 28% among 1,200; in the data active = inhibition above about 22%;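 also: 0% = vehicle wells and 100% = reference cytotoxic drug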
# Active calls of the source: *; · = no result shown.
SMILES,PREPL inh,IDE inh,ASAP1 GAP inh,IDE cell activ,ARFGAP1 inh,IDE cell inh cf,HEK cytotox
Cc1cccc(C=Nc2ccc3c4c(cccc24)CC3)c1O,18.2,33.0*,3.8,-1.1,-5.7,8.9,2.8
COC(=O)Cn1c(=NC(=O)c2cc(OC)cc(OC)c2)sc2cc(OC)ccc21,-10.2,16.1*,-3.4,-11.4,17.0,5.9,12.9
CN1CCC/C1=C/C=C1\SC(=S)NC1=O,-9.6,76.3*,-5.2,-71.9,5.3,68.5*,7.3
CSc1nnc(N2C(=O)C(O)=C(C(=O)c3ccco3)C2c2cccc(Cl)c2)s1 (configuration not stated),-15.4,28.9*,1.1,-6.2,5.2,6.7,7.2
C[n+]1c(/C=C/c2ccc(O)cc2)ccc2ccccc21,9.4,1.9,1.2,-2.3,7.6,·,·
COc1cc2nc(Nc3ccc(F)cc3)nc(N)c2cc1OC,21.3,2.4,8.9,0.3,-2.2,·,·
Cc1ccc(S(=O)(=O)N2CCN(C(=O)c3ccc(N4CCCCC4)c([N+](=O)[O-])c3)CC2)cc1,-5.2,-3.7,5.2,8.0,-1.0,·,·
O=C1c2cccnc2-c2ncccc21,-6.7,7.5,-6.6,2.6,-3.2,·,·
CC(C)COC(=O)N1CCCCC1c1cc(C(=O)Nc2ccc3c(c2)OCO3)no1 (configuration not stated),·,·,-5.8,·,3.4,·,·
CCC1CCc2sc(C(=O)N(C)CC(=O)Nc3ccc(N4CCOCC4)cc3)cc2C1 (configuration not stated),8.1,-3.4,3.6,7.1,-1.9,·,·
CN1C(=O)CSc2ccc(NC(=O)NCCC3=CCCCC3)cc21,17.9,16.8*,7.8,-14.1,-2.9,10.0,18.5
COc1ccc(N2CCN(C(=O)CSc3nnc(-c4cccnc4)n3-c3ccc(F)cc3)CC2)cc1,21.4,3.0,0.4,-15.8,22.3,·,·
CC(=Nc1ccc(O)cc1)c1sc2ccccc2c1O,20.3,27.2*,-4.3,-27.5,-13.6,34.9*,19.5
O=c1c2ccccc2nc2n1CCC2,14.2,-0.9,-4.3,0.2,-8.4,·,·
CC1(S(=O)(=O)O)CC(=O)c2ccccc2C1=O (configuration not stated),3.6,43.0*,-3.6,-8.8,-3.7,116.0*,28.9*
Cc1nnsc1C(=O)N/N=C/c1ccccc1,-5.3,-4.0,-8.9,7.4,3.1,·,·
COc1ccc(C(=O)c2sc3nc(-c4ccccc4)ccc3c2N)cc1,13.3,21.5*,·,-33.8,·,19.5*,13.4
Cc1nc(N/C(N)=N/S(=O)(=O)c2ccc([N+](=O)[O-])cc2)nc2ccccc12,6.2,22.3*,5.6,-3.1,-2.4,8.5,3.7
COc1cc(OC)c(/C=C2\SC(=O)N(CC(=O)Nc3ccccc3F)C2=O)c(OC)c1,0.2,-6.5,0.6,2.1,8.9,·,·
Nc1c2c(nc3ccn(-c4ccccc4)c(=O)c13)CCCCC2,4.0,18.0*,1.9,-7.9,1.8,18.8*,14.8
C#CCOCCOCCOCCNc1nc(N2CCN(C(=O)CCCCCCCCCCNC(=O)[C@@H](CCC(=O)O)n3cc(CCCCCN)nn3)CC2)nc(N2CCN(C(=O)CCCCCCCCCCNC(=O)[C@H]([C@@H](C)CC)n3cc(CCCCCN)nn3)CC2)n1,30.5,2.9,·,8.1,·,·,·
CN(C)c1ccc(/C=C(\C#N)C(=O)NCc2ccco2)cc1,2.5,21.9*,·,·,·,13.8,17.8
COc1cc(/C=C2\SC(=N)N(c3ccc4c(c3)OCO4)C2=O)cc(OC)c1O,17.1,80.5*,-4.7,-58.1,2.4,71.7*,11.0

# Screening results deposited in PubChem by The Scripps Research Institute Molecular Screening Center.
